Measurements taken from ChEMBL document CHEMBL3627637, “Phenylalanine and Phenylglycine Analogues as Arginine Mimetics in Dengue Protease Inhibitors” (J Med Chem, 2015).
pIC50: −log10 of the molar value. Non-standard residues stand in square brackets, D forms with d. Residues, ends and D or L forms follow the SMILES beside them. *: point of attachment. 3Pal = N[C@@H](Cc1cccnc1)C(=O)O; 4Pal = N[C@@H](Cc1ccncc1)C(=O)O; Phg = N[C@H](C(=O)O)c1ccccc1; Bz = O=C(c1ccccc1)*

Target: Trypsin (Homo sapiens, UniProt P07477+P07478+P35030)
Experiment: Inhibition of trypsin (unknown origin) at 50 uM preincubated with protein for 15 mins followed by boc-Val-Pro-Arg-AMC substrate addition measured by continuous fluorometric analysis
Format: protein assay
Conditions: not given
Summary of the method: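 Trypsin (1 nM) was preincubated 15 min with inhibitor (50 μM final) in 50 mM Tris-HCl pH 7.5, 150 mM NaCl, 0.05% Tween 20. boc-Val-Pro-Arg-AMC (50 μM final) was added. Continuous fluorescence at ex 355/em 460 nm; rate compared with an uninhibited control. Triplicate.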

Row | SMILES | inhibition [%]
1 | NCCCC[C@H](NC(=O)[C@H](Cc1ccncc1)NC(=O)c1ccccc1)C(=O)N[C@H](C(N)=O)c1ccccc1 (Bz-[4Pal]-Lys-[Phg]-NH2) | 0
2 | NCCCC[C@H](NC(=O)[C@H](Cc1cccnc1)NC(=O)c1ccccc1)C(=O)N[C@H](C(N)=O)c1ccccc1 (Bz-[3Pal]-Lys-[Phg]-NH2) | 3.4
3 | N=C(N)c1ccc([C@H](NC(=O)c2ccccc2)C(=O)N[C@@H](CCCCN)C(=O)N[C@H](C(N)=O)c2ccccc2)cc1 | 19.2
4 | N=C(N)NCCC[C@H](NC(=O)c1ccccc1)C(=O)N[C@@H](CCCCN)C(=O)N[C@H](C(N)=O)c1ccccc1 (Bz-Arg-Lys-[Phg]-NH2) | 0.5
5 | N=C(N)NCCC[C@H](NC(=O)c1ccc(C(F)(F)F)cc1)C(=O)N[C@@H](CCCCN)C(=O)N[C@H](C(N)=O)c1ccccc1 | 11.5

System: dengue virus type 2
Experiment: Antiviral activity against wild type Dengue virus (serotype 2) infected in human Huh-7 cells assessed as inhibition of viral replication at 50 uM incubated for 48 hrs measured by Cell-Titer Glo Luminescent viability assay
Format: functional
Conditions: Huh-7, 48 h

Row | SMILES | inhibition at 50 µM [%]
6 | N=C(N)NCCC[C@H](NC(=O)c1ccccc1)C(=O)N[C@@H](CCCCN)C(=O)N[C@H](C(N)=O)c1ccccc1 (Bz-Arg-Lys-[Phg]-NH2) | 40.3

System: dengue virus type 2
Experiment: Inhibition of Dengue virus (serotype 2) NS2B-NS3 protease at 50 uM preincubated with protein for 15 mins followed by Abz-Nle-Lys-Arg-Arg-Ser-3-(NO2)Tyr substrate addition measured by continuous fluorometric analysis
Conditions: not given
Summary of the method: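 Continuous FRET assay in 50 mM Tris-HCl pH 9.0, 10% ethylene glycol, 0.0016% Brij 58. DENV2 protease (100 nM) was preincubated 15 min with inhibitor (50 μM final), then Abz-Nle-Lys-Arg-Arg-Ser-3-(NO2)Tyr (50 μM final; Km 105 μM) was added. Read at ex 320/em 405 nm as slope over 15 min, relative to an uninhibited control. Triplicate.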

Row | SMILES | inhibition [%]
7 | NCCCC[C@H](NC(=O)[C@H](Cc1ccncc1)NC(=O)c1ccccc1)C(=O)N[C@H](C(N)=O)c1ccccc1 (Bz-[4Pal]-Lys-[Phg]-NH2) | 12
8 | NCCCC[C@H](NC(=O)[C@H](Cc1cccnc1)NC(=O)c1ccccc1)C(=O)N[C@H](C(N)=O)c1ccccc1 (Bz-[3Pal]-Lys-[Phg]-NH2) | 17.5
9 | N=C(N)c1ccc([C@H](NC(=O)c2ccccc2)C(=O)N[C@@H](CCCCN)C(=O)N[C@H](C(N)=O)c2ccccc2)cc1 | 24.8
10 | N=C(N)NCCC[C@H](NC(=O)c1ccc(C(F)(F)F)cc1)C(=O)N[C@@H](CCCCN)C(=O)N[C@H](C(N)=O)c1ccccc1 | 98.7

System: not listed separately
Experiment: Inhibition of Dengue virus (serotype 2) NS2B-NS3 protease preincubated with protein for 15 mins followed by Abz-Nle-Lys-Arg-Arg-Ser-3-(NO2)Tyr substrate addition measured by continuous fluorometric analysis
Parameters: species or system dengue virus type 2
Conditions: not given
Summary of the method: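 DENV2 protease (100 nM) in Tris-HCl pH 9.0/ethylene glycol/Brij 58 buffer, preincubated 15 min with inhibitor, then 50 μM FRET substrate added. Read at ex 320/em 405 nm over 15 min. Done for compounds with ≥70% inhibition, using series of 0–2.5, 0–6 or 0–30 μM, in triplicate, with nonlinear fitting. Ki came from substrate at 50–200 μM via Cheng–Prusoff.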

Row | SMILES | pIC50
11 | N=C(N)NCCC[C@H](NC(=O)c1ccc(C(F)(F)F)cc1)C(=O)N[C@@H](CCCCN)C(=O)N[C@H](C(N)=O)c1ccccc1 | 5.99

System: not listed separately
Experiment: Half life in Sprague-Dawley rat liver microsomes at 100 uM incubated for 30 mins by HPLC analysis
Format: ADME
Conditions: not given
Summary of the method: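 Pooled male Sprague-Dawley rat liver microsomes (0.2 mg/mL protein) with NADPH (5 mM) in DPBS, preincubated 15 min at 37 °C. Compound (100 μM) was then incubated 30 min at 37 °C. Aliquots at 0, 2, 5, 10, 20 and 30 min were quenched with acetonitrile, iced, and centrifuged. Parent remaining was measured by RP-HPLC-UV peak area versus reference. Testosterone served as activity control.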

Row | SMILES | half-life at 100 µM [h]
12 | C[C@]12CC[C@H]3[C@@H](CCC4=CC(=O)CC[C@@]43C)[C@@H]1CC[C@@H]2O [TESTOSTERONE] | 1.05

System: not listed separately
Experiment: Cytotoxicity against human HuH7 cells at 50 uM incubated for 48 hrs measured by Cell-Titer Glo Luminescent viability Assay
Format: cell-based
Conditions: huh-7, 48 h

Row | SMILES | Activity
13 | N=C(N)NCCC[C@H](NC(=O)c1ccccc1)C(=O)N[C@@H](CCCCN)C(=O)N[C@H](C(N)=O)c1ccccc1 (Bz-Arg-Lys-[Phg]-NH2) | Non-toxic

Target: Prothrombin (Homo sapiens, UniProt P00734)
Experiment: Inhibition of human thrombin at 25 uM preincubated with protein for 15 mins followed by boc-Val-Pro-Arg-AMC substrate addition measured after 10 mins by continuous fluorometric analysis
Conditions: not given

Row | SMILES | inhibition [%]
14 | NCCCC[C@H](NC(=O)[C@H](Cc1ccncc1)NC(=O)c1ccccc1)C(=O)N[C@H](C(N)=O)c1ccccc1 (Bz-[4Pal]-Lys-[Phg]-NH2) | 3.8
15 | NCCCC[C@H](NC(=O)[C@H](Cc1cccnc1)NC(=O)c1ccccc1)C(=O)N[C@H](C(N)=O)c1ccccc1 (Bz-[3Pal]-Lys-[Phg]-NH2) | 1.8
16 | N=C(N)c1ccc([C@H](NC(=O)c2ccccc2)C(=O)N[C@@H](CCCCN)C(=O)N[C@H](C(N)=O)c2ccccc2)cc1 | 5.5
17 | N=C(N)NCCC[C@H](NC(=O)c1ccc(C(F)(F)F)cc1)C(=O)N[C@@H](CCCCN)C(=O)N[C@H](C(N)=O)c1ccccc1 | 7.7

Target: Genome polyprotein (West Nile virus) (UniProt P06935)
Experiment: Inhibition of West Nile virus NS2B-NS3 protease at 50 uM preincubated with protein for 15 mins followed by Abz-Gly-Leu-Lys-Arg-Gly-Gly-3-(NO2)-Tyr substrate addition measured by continuous fluorometric analysis
Conditions: not given
Summary of the method: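 WNV NS2B-NS3pro (150 nM) was preincubated 15 min with inhibitor (50 μM final) in 50 mM Tris-HCl pH 9.0, 10% ethylene glycol, 0.0016% Brij 58. Abz-Gly-Leu-Lys-Arg-Gly-Gly-3-(NO2)-Tyr (50 μM; Km 212 μM) started the reaction. Continuous read at ex 320/em 405 nm for 15 min against an uninhibited control. Triplicate.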

Chain of Genome polyprotein (West Nile virus) (P06935 whole entry): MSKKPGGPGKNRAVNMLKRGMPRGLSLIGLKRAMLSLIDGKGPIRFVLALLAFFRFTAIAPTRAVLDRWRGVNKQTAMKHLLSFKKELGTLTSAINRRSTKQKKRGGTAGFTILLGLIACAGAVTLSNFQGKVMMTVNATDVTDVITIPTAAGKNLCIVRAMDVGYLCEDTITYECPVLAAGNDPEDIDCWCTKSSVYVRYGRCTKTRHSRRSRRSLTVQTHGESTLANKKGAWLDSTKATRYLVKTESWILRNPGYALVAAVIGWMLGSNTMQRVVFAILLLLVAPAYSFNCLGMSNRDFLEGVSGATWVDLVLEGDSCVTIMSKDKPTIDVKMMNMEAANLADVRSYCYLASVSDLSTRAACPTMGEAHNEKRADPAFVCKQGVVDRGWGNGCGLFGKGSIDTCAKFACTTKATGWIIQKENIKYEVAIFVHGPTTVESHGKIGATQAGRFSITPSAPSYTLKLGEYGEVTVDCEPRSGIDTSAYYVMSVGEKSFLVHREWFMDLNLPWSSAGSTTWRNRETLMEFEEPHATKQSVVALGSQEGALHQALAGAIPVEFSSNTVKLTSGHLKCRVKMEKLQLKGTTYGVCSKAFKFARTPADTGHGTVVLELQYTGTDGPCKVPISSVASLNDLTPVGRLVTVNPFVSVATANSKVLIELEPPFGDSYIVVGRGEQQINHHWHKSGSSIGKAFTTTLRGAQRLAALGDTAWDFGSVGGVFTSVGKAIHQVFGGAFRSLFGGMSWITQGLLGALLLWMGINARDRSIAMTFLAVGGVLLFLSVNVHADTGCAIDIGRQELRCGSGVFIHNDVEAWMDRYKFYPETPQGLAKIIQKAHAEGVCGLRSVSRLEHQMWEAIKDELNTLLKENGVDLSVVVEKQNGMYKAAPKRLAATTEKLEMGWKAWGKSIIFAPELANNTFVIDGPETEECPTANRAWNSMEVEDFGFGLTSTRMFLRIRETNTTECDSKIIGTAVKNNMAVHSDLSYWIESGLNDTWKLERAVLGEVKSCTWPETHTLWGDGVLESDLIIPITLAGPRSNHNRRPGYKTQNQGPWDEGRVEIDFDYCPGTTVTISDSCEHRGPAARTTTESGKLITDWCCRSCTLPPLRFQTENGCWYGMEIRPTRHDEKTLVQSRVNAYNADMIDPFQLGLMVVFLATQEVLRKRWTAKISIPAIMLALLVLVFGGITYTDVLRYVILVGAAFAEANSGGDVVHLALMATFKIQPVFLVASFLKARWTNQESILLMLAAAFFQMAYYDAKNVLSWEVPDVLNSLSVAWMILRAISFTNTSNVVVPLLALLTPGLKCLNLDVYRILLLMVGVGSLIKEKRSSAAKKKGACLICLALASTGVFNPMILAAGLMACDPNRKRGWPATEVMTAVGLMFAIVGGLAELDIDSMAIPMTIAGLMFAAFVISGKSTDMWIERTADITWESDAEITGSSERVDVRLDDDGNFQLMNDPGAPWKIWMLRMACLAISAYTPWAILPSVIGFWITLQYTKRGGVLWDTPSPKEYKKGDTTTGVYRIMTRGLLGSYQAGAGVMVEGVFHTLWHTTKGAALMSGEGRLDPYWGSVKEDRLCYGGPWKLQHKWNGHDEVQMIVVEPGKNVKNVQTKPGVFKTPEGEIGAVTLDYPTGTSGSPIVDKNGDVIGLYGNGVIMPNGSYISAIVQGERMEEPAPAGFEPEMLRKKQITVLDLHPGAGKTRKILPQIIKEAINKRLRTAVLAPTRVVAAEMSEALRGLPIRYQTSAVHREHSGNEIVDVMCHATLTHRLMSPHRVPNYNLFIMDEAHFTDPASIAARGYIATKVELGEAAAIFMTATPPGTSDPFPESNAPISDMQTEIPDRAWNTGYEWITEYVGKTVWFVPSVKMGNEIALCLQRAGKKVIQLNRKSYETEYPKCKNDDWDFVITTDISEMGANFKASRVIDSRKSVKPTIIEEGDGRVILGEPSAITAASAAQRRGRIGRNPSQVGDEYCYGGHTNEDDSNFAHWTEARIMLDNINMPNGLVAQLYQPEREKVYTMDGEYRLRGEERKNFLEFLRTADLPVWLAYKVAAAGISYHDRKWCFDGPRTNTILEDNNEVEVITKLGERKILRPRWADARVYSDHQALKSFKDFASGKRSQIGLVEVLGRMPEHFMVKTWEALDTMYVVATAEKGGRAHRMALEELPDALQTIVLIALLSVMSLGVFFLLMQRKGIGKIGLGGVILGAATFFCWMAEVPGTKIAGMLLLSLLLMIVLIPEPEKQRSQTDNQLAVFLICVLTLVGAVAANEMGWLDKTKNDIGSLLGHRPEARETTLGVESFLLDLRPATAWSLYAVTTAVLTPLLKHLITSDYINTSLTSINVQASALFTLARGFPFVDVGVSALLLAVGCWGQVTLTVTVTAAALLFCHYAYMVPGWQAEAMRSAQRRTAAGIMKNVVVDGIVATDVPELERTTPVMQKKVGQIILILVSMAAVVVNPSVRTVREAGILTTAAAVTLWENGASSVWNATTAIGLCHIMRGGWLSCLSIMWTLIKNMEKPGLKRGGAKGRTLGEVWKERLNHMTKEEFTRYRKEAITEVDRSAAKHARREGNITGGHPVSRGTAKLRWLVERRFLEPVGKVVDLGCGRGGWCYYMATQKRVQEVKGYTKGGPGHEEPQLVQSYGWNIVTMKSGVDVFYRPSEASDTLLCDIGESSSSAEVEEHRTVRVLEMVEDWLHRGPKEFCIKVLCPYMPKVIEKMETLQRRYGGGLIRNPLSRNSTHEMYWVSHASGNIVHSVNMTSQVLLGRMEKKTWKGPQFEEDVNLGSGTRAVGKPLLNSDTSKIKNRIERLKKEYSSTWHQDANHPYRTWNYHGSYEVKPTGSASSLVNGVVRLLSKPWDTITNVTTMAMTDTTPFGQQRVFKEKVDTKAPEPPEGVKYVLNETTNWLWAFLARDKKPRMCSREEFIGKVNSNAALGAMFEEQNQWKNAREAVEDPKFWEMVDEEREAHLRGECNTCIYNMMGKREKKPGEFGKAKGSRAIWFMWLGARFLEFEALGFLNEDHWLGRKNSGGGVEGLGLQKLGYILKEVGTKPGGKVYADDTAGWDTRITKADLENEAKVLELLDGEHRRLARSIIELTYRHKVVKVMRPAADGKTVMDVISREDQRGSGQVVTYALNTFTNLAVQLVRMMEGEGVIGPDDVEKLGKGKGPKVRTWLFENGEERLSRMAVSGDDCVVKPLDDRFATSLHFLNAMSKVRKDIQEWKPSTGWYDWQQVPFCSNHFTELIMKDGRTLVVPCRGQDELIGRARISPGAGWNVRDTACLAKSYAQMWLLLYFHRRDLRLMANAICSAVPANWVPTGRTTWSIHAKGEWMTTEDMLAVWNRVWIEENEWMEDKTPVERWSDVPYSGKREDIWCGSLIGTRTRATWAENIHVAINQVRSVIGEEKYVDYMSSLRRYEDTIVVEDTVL

Row | SMILES | inhibition [%]
18 | NCCCC[C@H](NC(=O)[C@H](Cc1ccncc1)NC(=O)c1ccccc1)C(=O)N[C@H](C(N)=O)c1ccccc1 (Bz-[4Pal]-Lys-[Phg]-NH2) | 0
19 | NCCCC[C@H](NC(=O)[C@H](Cc1cccnc1)NC(=O)c1ccccc1)C(=O)N[C@H](C(N)=O)c1ccccc1 (Bz-[3Pal]-Lys-[Phg]-NH2) | 23.8
20 | N=C(N)c1ccc([C@H](NC(=O)c2ccccc2)C(=O)N[C@@H](CCCCN)C(=O)N[C@H](C(N)=O)c2ccccc2)cc1 | 59.5
21 | N=C(N)NCCC[C@H](NC(=O)c1ccc(C(F)(F)F)cc1)C(=O)N[C@@H](CCCCN)C(=O)N[C@H](C(N)=O)c1ccccc1 | 85.3
